# Laboratory results from PubChem BioAssay AID720717 (ICCB-Longwood Screening Facility, Harvard Medical School, 2013).
# “And” between values parts separate entries of the source, which are not always exact repeats. Identical values can stand only once. In all, about 51,000 compounds went through this assay and about 150 (0.29%) were called active.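 How the source made its calls: active means both repeat wells score below -2 in polarization z-score versus plate sample wells, excluding overly bright wells; inactive means the rest.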 This excerpt belongs to a sample that is enriched for actives.
# Tested on: LANA (ORF73) N-terminal peptide binding to nucleosomes, Human herpesvirus 8
# Experiment: LANA N-terminal peptide–nucleosome interaction blockers – biochemical, fluorescence polarization, FITC-LANA1-23, chicken nucleosomes, primary screen (AID 720717)
# Settings: FITC-LANA1-23 / chicken nucleosome fluorescence polarization; hits give low values
# In short: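 System – purified chicken nucleosomes with FITC-labelled LANA N-terminal peptide (1-23) · Amount – 240 nM purified chicken nucleosomes (480 nM peptide binding sites), final · Also added – 50 nM FITC-LANA1-23 probe · Medium – TEN-BT buffer, pH 7.5 · Incubation – compound with peptide–nucleosome mix 10–45 min at room temperature · Detection – fluorescence polarization, ex 480 nm, em 535 nm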
row,Structure (SMILES),z-score
1,O=C1Nc2ccccc2N(c2ccccc2)N1,-3.48 (active)
2,O=C1CC(NC2CCN(S(=O)(=O)c3ccc(Cl)cc3)CC2)C(=O)N1 (centres undefined),2.47 (inactive)
3,CN(C)c1ccc(-c2nnc(-c3cccnc3)o2)cc1,-0.139 (inactive)
4,CC(C)(C)C(=O)N(Cc1ccccc1)c1ccccn1,0.774 (inactive)
5,CN1C(C)(C)CC(NC(=O)Nc2ccc(F)cc2)CC1(C)C,0.033 (inactive)
6,O=C(CSc1nnc(Cc2cc(=O)[nH]c(=O)[nH]2)n1-c1ccccc1)NCc1ccco1,0.726 (inactive)
7,CCN(CC)S(=O)(=O)c1ccc2c(c1)CC(C)N2C(=O)C1CC1 (centres undefined),1.02 (inactive)
8,CCS(=O)(=O)N1CCCC(c2nc3c(nnn3Cc3ccc(C)cc3)c(=O)[nH]2)C1 (centres undefined),-1.1 (inactive)
9,Cc1ccsc1/C=N/c1sc2c(c1C#N)CCCC2,-0.764 (inactive)
10,COc1cccc(N2C(=O)C=CC2=O)c1,0.499 (inactive)
11,CCN1C(=Nc2ccc(O)cc2)SC/C1=C\C(=O)OC,2.25 (inactive)
12,C[C@]12CCC(=O)C=C1C=CC1C2CC[C@@]2(C)C1CC[C@@]21CCC(=O)O1 (some centres undefined),0.0125 (inactive) and 0.276 (inactive)
13,CN(Cc1ccccc1)c1ncnc2c1nc1n2CCCCC1,-0.37 (inactive)
14,CCN1C(=O)C2C(c3cccs3)NC(C)(C(=O)OC)C2C1=O (centres undefined),-0.124 (inactive)
15,Cc1[nH][nH]c(=O)c1C(c1cccc(Cl)c1)C(C#N)C#N (centres undefined),-0.349 (inactive)
16,C=CCNc1nc(N)sc1C#N,0.79 (inactive)
17,CCNc1nc(N2CCOCC2)c2ccccc2n1,1.02 (inactive)
18,Cc1cccc(-c2cc(C(=O)N3CCN(C(=O)c4ccco4)CC3)c3ccc(Cl)c(C)c3n2)c1,0.0795 (inactive)
19,Cc1cccc2cnn(CC(=O)N3CCc4ccccc4C3)c12,0.198 (inactive)
20,COc1ccc(C(=O)N(C)C2CCCCC2)cc1,-0.539 (inactive)
21,O=C(O)/C=C\C(=O)NCc1ccc2c(c1)OCO2,0.273 (inactive)
22,CCN(Cc1ccccc1)C(=O)C1CCN(Cc2cc(Br)c(O)c(OC)c2)CC1,-0.834 (inactive)
23,COc1ccc(NC(=O)c2cn(-c3ccccc3)nc2SC)cc1,-0.623 (inactive)
24,C=CCOC(=O)c1cc(-c2ccc(/C=C3/NC(=S)NC3=O)o2)ccc1Cl,0.594 (inactive)
25,COc1cccc(/C=N/NC(=O)c2cccc(C)c2)c1O,-0.518 (inactive)
26,Cc1ccc(-c2nc3scc(CCNC(=O)Cc4ccccc4)n3n2)cc1,-0.82 (inactive)

row,Structure (SMILES),z-score
1,COc1ccc(C(=O)Nc2ccccc2C(=O)NCc2ccco2)cc1,0.333 (inactive)
2,Cc1ccc2c(c1)cc(CN(Cc1ccco1)C(=O)c1ccccc1)c1nnnn12,0.235 (inactive)
3,CCc1ccc(N2COc3ccc4c(CC)cc(=O)oc4c3C2)cc1,0.115 (inactive)
4,Cc1cccc(C)c1N1CCN(S(=O)(=O)N2CCCCC2)CC1,-1.66 (inactive)
5,Cc1cc(N2CC(C)CC(C)C2)nc2ccc(NC(=O)CCC(=O)NCc3ccco3)cc12 (centres undefined),-1.27 (inactive)
6,COc1ccc(CNC(=O)C(NS(=O)(=O)c2cccc3nsnc23)C(C)C)cc1 (centres undefined),-1.48 (inactive)
7,CC[N+](C)(CC)CCC[n+]1c(-c2ccccc2)c2cc(N)ccc2c2ccc(N)cc21,-3.89 (active) and -3.44 (active)
8,S=C(NCc1ccco1)Nc1nn(Cc2ccc(Cl)cc2Cl)cc1Cl,1.51 (inactive)
9,CS(=O)(=O)C1=NSC2=NC(=O)/C(=C\c3ccco3)C(=N)N21,-0.748 (inactive)
10,O=C1NN=C(c2ccccc2)C1CCO (centres undefined),-0.74 (inactive)
11,S=c1[nH]nc(NCCc2ccccc2)s1,0.44 (inactive)
12,COc1ccc(C2C3=C(CCCC3=O)N(CC(=O)O)C3=C2C(=O)CCC3)cc1,1.54 (inactive)
13,Nc1nc(SC23CC4CC(CC(C4)C2)C3)ns1,-1.08 (inactive)
14,COc1ccc(C(c2nnnn2C(C)(C)C)N2CCN(c3ccccc3)CC2)cc1 (centres undefined),-0.537 (inactive)
15,COC(=O)CSc1nc(-c2ccccc2)cc(C)c1C#N,-0.143 (inactive)
16,Cc1cc(C)c2nc(C(F)(F)F)nc(NCc3ccc4c(c3)OCO4)c2c1,2.86 (inactive)
17,COc1cccc(NS(=O)(=O)c2ccc3[nH]cc(C(=O)N4CCCCC4C)c(=O)c3c2)c1 (centres undefined),0.613 (inactive)
18,O=C(O)C1CCN(Cc2ccc(Cl)cc2)CC1,-0.653 (inactive)
19,CN(C)C(CNC(=O)c1cc2ccccc2oc1=O)c1ccco1 (centres undefined),-0.421 (inactive)
20,Cc1ccc(S(=O)(=O)Nc2cccc(C(=O)N3CCCCC3)c2)cc1,1.2 (inactive)
21,O=C(OCc1ccccc1Cl)c1cc(=O)[nH]c2ccccc12,-1.04 (inactive)
22,CCC(=O)NC1CC(=O)N(c2ccc(F)cc2)C1 (centres undefined),-0.098 (inactive)
23,Cc1cc(C)n(C(C)CC(=O)Nc2ccc(CN3CCC(C)CC3)cc2)n1 (centres undefined),-0.62 (inactive)
24,O=S1(=O)CCC(S(=O)(=O)N2CCCC2)C1 (centres undefined),-0.472 (inactive)
25,O=C1NN=C(Cc2ccccc2)C1CCO (centres undefined),-1.42 (inactive)
26,CC(CC(=O)NN)C1(O)CCCCC1 (centres undefined),0.05 (inactive)

row,Structure (SMILES),z-score
1,Cc1occc1-c1nnc2n1N=C(c1ccc(-c3cc(Cl)ccc3Cl)o1)CS2,-0.0445 (inactive)
2,O=C1CCCc2nc3nc(-c4ccncc4)nn3cc21,-0.949 (inactive)
3,O=C(COc1ccccc1)n1c(=O)oc2ccccc21,-1.36 (inactive)
4,COc1ccc2oc(=O)cc(-c3cc4ccccc4o3)c2c1,-0.251 (inactive)
5,CC(=O)O/N=C/c1ccc(N(C)C)cc1,0.621 (inactive)
6,CC(=O)Oc1cc(-c2ccccc2)nn1C,0.038 (inactive)
7,Cn1c(=O)c2c(nc(N3CCNCC3)n2C)n(C)c1=O,0.302 (inactive)
8,CN(Cc1ccccc1)C1(O)C(=O)Nc2c(C(F)(F)F)cccc21 (centres undefined),0.254 (inactive)
9,N/C(=N\OC(=O)Nc1ccccc1)c1ccno1,-0.0325 (inactive)
10,Cc1cc(N2CCOCC2)nc2ccc(NC(=O)CCC(=O)NC3CCCCC3)cc12,0.0965 (inactive)
11,N/C(=N\OC(=O)CC1CCCCC1)c1ccccc1,-0.568 (inactive)
12,O=C(CSc1ncccn1)N1CCCC1,-0.327 (inactive)
13,O=C(Nc1ccc2nc(CN3CCCCC3)[nH]c2c1)c1cccs1,-0.0365 (inactive)
14,O=C(NC1CCCC1)c1[nH]nc2c1CCc1ccccc1-2,0.227 (inactive)
15,CN(C)/C=C/c1nc(C(F)(F)F)c(C#N)s1,5.21 (inactive)
16,N#CC1=C(SCC(N)=O)NC2=C(C(=O)CCC2)C1c1ccco1 (centres undefined),0.283 (inactive)
17,O=S1(=O)CCC(S(=O)(=O)NC2CCCC2)C1 (centres undefined),-1.02 (inactive)
18,Cc1ccc(C(=O)Nc2nc3ccc(S(N)(=O)=O)cc3s2)cc1C,-0.589 (inactive)
19,CC1=CCCC(C)(C)C1/C=C/C(C)=N/O (centres undefined),-1.1 (inactive)
20,Cc1c(NC(=O)c2ccc3c(c2)C(=O)N(C)C3=O)cccc1C(=O)O,-0.278 (inactive)
21,CN(C(=O)CSc1nc(N)cc(=O)[nH]1)c1ccccc1,-0.19 (inactive)
22,O=C1c2ccccc2OCC12COC(c1ccccc1)OC2 (centres undefined),-1.2 (inactive)
23,O=c1[nH]cc(S(=O)(=O)N2CCc3ccccc32)c(=O)[nH]1,-0.177 (inactive)
24,O=C(O)c1cccc2c1C(=O)N(C1CCCC1)C2,0.735 (inactive)
25,Cc1cc2c(cc1S(=O)(=O)CCC(=O)N1CCCC1)OCC(=O)N2,-1.11 (inactive)
26,CC(=O)N1c2ccccc2NC(=O)C1CC(=O)Nc1cccc(C)c1 (centres undefined),2.28 (inactive)

row,Structure (SMILES),z-score
1,CCNC(=O)CC1C(=O)N(c2ccc(OC)cc2)C(=O)N1CCOC (centres undefined),-0.571 (inactive)
2,CCc1ccc(C(c2c(C)[nH][nH]c2=O)C(C#N)C#N)cc1 (centres undefined),0.261 (inactive)
3,O=c1[nH]ncc2c1[nH]c1ccccc12,0.221 (inactive)
4,O=C(Nc1ccc(-c2cn3cccnc3n2)cc1)C1CCCC1,0.642 (inactive)
5,CCOC(=O)c1nn(-c2ccccc2)c(C(=O)OCC)c1N(C(=O)CC)C(=O)CC,-0.275 (inactive)
6,CCOC(=O)c1ccc2c(c1)sc1nc(-c3cccc(OC)c3)cn12,-1.21 (inactive)
7,CC(C)NC(=S)N/N=C/c1ccn[nH]1,0.944 (inactive)
8,COc1cc(-c2nc3ccccn3c2NC2CCCC2)ccc1O,-0.532 (inactive)
9,C=C(C)Cn1nc(C)c(-c2cc(C(=O)O)[nH]n2)c1C,-0.083 (inactive)
10,CCCCSC1=NC(=O)CC(=O)N1,-1.46 (inactive)
11,COc1ccc(C2=NS(=O)(=O)N(C)C(C(=O)NCC(C)C)=C2)cc1OC,-0.724 (inactive)
12,Cc1nc(CC(=O)Nc2cccc(Cl)c2)cs1,-0.419 (inactive)
13,COC(=O)c1ccc(NS(=O)(=O)c2cc(C(=O)OC)n(C)c2)cc1,-0.537 (inactive)
14,O=C1C=CC(=O)N1Nc1ccccc1,0.669 (inactive)
15,Cc1ccc(C(CC(=O)O)c2ccccc2)c(O)c1 (centres undefined),0.53 (inactive)
16,CN1C(=O)/C(=C/C=C2\SCCN2C)OC1=S,-2.92 (active)
17,Cc1ccc(C(=O)NC(C(=O)O)c2ccccc2)cc1 (centres undefined),0.558 (inactive)
18,CCN(CC)C(=O)Cc1c(C(=O)O)[nH]c2ccc(Cl)cc12,0.22 (inactive)
19,O=C(NCc1ccncc1)C1CCN(C(=O)c2cccc(Cl)c2)CC1,0.832 (inactive)
20,O=c1c(-c2cc3ccccc3o2)[n+]([O-])c2ccccc2n1O,-2.61 (active)
21,O=C(c1cnc2sc(N3CCCCC3)nn2c1=O)N1CCCC1,-0.108 (inactive)
22,OCc1cccnc1Sc1ccccc1,0.147 (inactive)
23,CN(C)CCNC(=O)c1ccc(/C=C2\SC(=S)N(C)C2=O)cc1,1.24 (inactive)
24,COc1cccc(NC(=O)c2nn(C)c3c2COc2ccccc2-3)c1,-1.79 (inactive)
25,Cc1ccccc1-c1n[nH]n2c1nc(=O)c1cc(Cl)ccc12,0.639 (inactive)
26,C(=N\N(Cc1ccccc1)Cc1ccccc1)/c1ccco1,-1.14 (inactive)
